Screening results from PubChem.
M18AAP inhibitor: blocks P. falciparum M18 aspartyl aminopeptidase; inhibition, % at 7.35 µM; AID 1822; recombinant PfM18AAP, H-Glu-NHMec fluorogenic cleavage; 290,000 tested, 1.2% active;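 active = inhibition above the campaign mean inhibition over all tested compounds plus 3 SD, cut at about 28% in these data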;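 also: 0% = plate median of test compound wells and 100% = 2 mM ZnCl2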
ALR inh: blocks human ALR sulfhydryl oxidase activity. P55789. purified ALR, DTT oxidation, H2O2 HRP-luminol luminescence. inhibition, % (test concentration not listed). 290,000 tested, 3.8% active;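 active = mean replicate inhibition above about 79%, with every replicate also reaching it, limit read from the data; inconclusive = only one of the two criteria met; inactive = mean below limit and not every replicate reaching it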
Target sequence (P55789 whole entry, looked up): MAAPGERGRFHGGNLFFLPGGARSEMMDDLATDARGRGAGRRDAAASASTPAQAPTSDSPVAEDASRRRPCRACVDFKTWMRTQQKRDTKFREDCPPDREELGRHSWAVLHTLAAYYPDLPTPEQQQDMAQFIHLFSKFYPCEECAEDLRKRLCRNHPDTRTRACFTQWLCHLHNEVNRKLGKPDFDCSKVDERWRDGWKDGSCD
EBNA-1 inhibitor: blocks EBNA-1 binding to DNA; EBNA-1 DNA binding, fluorescence polarization; inhibition, % at 14.8 µM; 300,000 tested, 0.34% active; AID 1950; in the data active = inhibition above about 28%
ZTA counter: counter-screen for EBNA-1 inhibitors: inhibitors of Epstein-Barr virus ZTA; P03206; ZTA-DNA binding, fluorescence polarization; inhibition, % at 11 µM; 320,000 tested, 0.15% active; AID 2234; in the data active = inhibition above about 33%
Target sequence (P03206 whole entry, looked up): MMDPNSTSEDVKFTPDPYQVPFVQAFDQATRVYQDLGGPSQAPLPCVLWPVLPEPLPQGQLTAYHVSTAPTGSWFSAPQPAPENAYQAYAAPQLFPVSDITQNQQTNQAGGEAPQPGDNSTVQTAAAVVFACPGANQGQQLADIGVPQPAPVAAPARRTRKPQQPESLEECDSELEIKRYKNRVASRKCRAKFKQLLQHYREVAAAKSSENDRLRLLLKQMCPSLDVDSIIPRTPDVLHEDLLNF
HCV core dimer: HCV core protein dimerization inhibition | TR-FRET GST/Flag-core106 dimerization, 1536-well | 300,000 tested, 0.33% active | AID 1899 | inhibition, % at 5 µM;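 active = inhibition above the mean of all tested compounds plus 3 SD, set per screening campaign, cut at about 45% in these data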
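Material: GST/Flag-tagged HCV core106 proteins. Incubation: 4 h, 22.5 °C incubation. Read-out basis: inhibition (%) from 671 over 617 nm ratio. Measured by: TR-FRET, excitation 340 nm, emission 617 and 671 nm.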
NS3 helicase inh: HCV NS3 helicase inhibition. NS3 helicase DNA unwinding, Cy5 molecular beacon fluorescence. 290,000 tested, 0.56% active. AID 1800. inhibition, % at 10.9 µM;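 active = inhibition above the mean of all tested compounds plus 3 SD, set per campaign, cut at about 35% in these data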;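 also: 0% = DMSO wells and 100% = thioflavine S control wells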
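Assay system – hepatitis C virus NS3 helicase domain fragment enzyme · Buffer or medium – MOPS pH 6.5, MgCl2, DTT, Tween20, BSA · Reagent – Cy5/quencher beacon DNA duplex and ATP to start · Compound – single 10.9 µM dose · Timing – 1 h at 25 °C · Technique – Cy5 beacon fluorescence read at start and 1 h · Measure – % inhibition of unwinding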
* hit, by the source's call; ? = inconclusive; . = no result shown. Most compounds without a hit are left out; they make up all but 5.2% or so of the library.

SMILES | M18AAP inhibitor | ALR inh | EBNA-1 inhibitor | ZTA counter | HCV core dimer | NS3 helicase inh
Cc1cc(NC(=O)CC#N)n(-c2ccccc2)n1 | 1 | 0 | 3 | -6 | -15 | 1
CC(C)C(C(=O)NC1CCCC1)N(CC1CCCO1)C(=O)CNS(=O)(=O)c1ccccc1 (stereo not drawn) | 8 | 7 | -7 | 4 | 7 | 3
NC1=NC[C@H](Cc2ccc(O)cc2)N1CCCCC1CCCCC1 | . | 76* | -2 | -7 | 4 | .
Cc1ccc(Cl)cc1NC(=S)N(C)N | 17 | -2 | 0 | 1 | -1 | 18
O=C(O)CC(C(=O)Nc1ccc(Cl)cc1)N1CCCCCC1 (stereo not drawn) | 1 | 18 | 3 | -2 | 9 | 0
COc1ccc(N(C)S(=O)(=O)c2cccc(C(=O)Nc3nc(C)c(C(C)=O)s3)c2)cc1 | . | 99* | . | -3 | . | .
O=C(CSc1nc2ccccc2s1)NC1CCS(=O)(=O)C1 (stereo not drawn) | 3 | 90* | -1 | -3 | -10 | 6
COC(=O)Cc1coc2cc(OC)ccc12 | . | -2 | . | -26 | . | .
COC(=O)C(Cc1ccc(O)cc1)N1Cc2ccccc2C1=O (stereo not drawn) | -5 | 38 | 13 | 22 | 5 | -6
COc1ccc2nc(-c3ccco3)c(-c3ccco3)nc2c1 | 22 | 10 | -5 | -2 | 40 | 29
CCOc1ccc2c(c1)nc(SCC(=O)c1ccc(Br)s1)n2C | 1 | 22 | -4 | -12 | 6 | -9
CNC(=O)COc1ccc(S(=O)(=O)N2CCCC2)cc1 | 2 | -9 | 3 | -1 | 1 | 5
COc1cccc(N2CCN(CC(=O)NCc3ccccc3)CC2)c1 | 5 | 98* | -6 | -3 | 5 | 7
O=C(/C=C\c1ccc2c(c1)OCO2)Nc1c2c(nn1-c1ccc(Cl)cc1)CSC2 | 3 | -14 | -9 | -9 | 47* | 0
O=C(CNS(=O)(=O)c1ccc([N+](=O)[O-])cc1)N/N=C\c1ccc(O)cc1 | -2 | 99* | -2 | -9 | -1 | 9
CCn1c(-c2ccc(N)cc2)nc2ccccc21 | 4 | 92* | -5 | 11 | 1 | 1
COc1ccc(CNC(=O)CSc2nnc(-c3ccc(NC(C)=O)cc3)n2C)cc1 | 5 | -11 | 12 | 1 | -2 | -7
CCc1nnc(NC(=O)CSc2nnc(CNc3ccc(Cl)cc3)o2)s1 | 26 | 99* | -2 | -5 | 3 | 8
Cc1cc(=O)nc2c3ccccc3n(C(C)C(=O)NCCN3CCOCC3)n12 (stereo not drawn) | 2 | -8 | 12 | -1 | 10 | 6
COc1cc(CNc2ccc(N3CCCC3)cc2)ccc1OCc1ccccc1 | 8 | . | 74* | 76* | 6 | 10
Cc1ccc(CNc2ccc3c(c2)nc(C)n3C)cc1 | 17 | . | 2 | -9 | -15 | -4
O=C(NCc1ccco1)c1cc(-c2ccccc2)c(N2CCOCC2)s1 | 7 | 87* | -9 | -4 | 10 | 8
CC(Oc1cccc(Cl)c1)C(=O)Nc1cc(Cl)ccc1N1CCOCC1 (stereo not drawn) | . | 0 | 12 | 3 | 0 | .
CN(C)c1ccc(NC(=O)CC2NCCNC2=O)cc1 (stereo not drawn) | 2 | 99* | -4 | -21 | -7 | -6
CN(Cc1ccccc1)C(=O)c1ccc(NC(=O)Cc2cccc(NC(=O)C3CCN(C(=O)C4CCCC4)CC3)c2)cc1 | . | -1 | . | 11 | . | .
SMILES | M18AAP inhibitor | ALR inh | EBNA-1 inhibitor | ZTA counter | HCV core dimer | NS3 helicase inh
O=c1c2ccccc2c(C=Nc2ccc(S(=O)(=O)N3CCCCC3)cc2)c(O)n1-c1ccc(Cl)cn1 | -3 | -19 | -4 | 1 | 60* | 11
O=C(CN1CCOc2ccccc21)NCc1ccco1 | 9 | 51 | 2 | 2 | -3 | 4
COc1ccc(/C=C/C(=O)OCC(=O)N2CCCCCC2)c(OC)c1 | . | -4 | . | -4 | . | .
COc1ccc(NC2CCCN(C(=O)c3ccccc3C(F)(F)F)C2)cc1 (stereo not drawn) | 1 | 99* | 2 | -25 | -3 | 8
Cc1ccc(-c2nc3ccccc3o2)cc1NC(=S)NC(=O)/C=C/c1ccco1 | -5 | . | 1 | 9 | 56* | 9
Cc1c(Cl)cnn1CC(=O)NC1C(=O)N2C(C(=O)O)=C(CSc3nnnn3C)CSC12 (stereo not drawn) | 12 | -22 | 2 | 12 | 3 | 20
COC(C(=O)N/N=C/c1ccc(OCC(=O)N2CCOCC2)cc1)c1ccccc1 (stereo not drawn) | 2 | . | -11 | -3 | 2 | 4
COc1ccc(NC(=O)CCN2CCN(c3ccccc3F)CC2)c(OC)c1 | 3 | -10 | 5 | -12 | 6 | 8
COc1ccc(C(=O)Nc2ccc(S(=O)(=O)NC(C)=O)cc2)cc1[N+](=O)[O-] | 19 | 99* | -5 | -5 | 3 | 8
CCCCC[n+]1cccc2c3ccccc3ccc21 | -14 | -12 | 7 | 11 | -3 | -18
O=c1c2c(O)cc(O)cc2oc2ccc(O)c(O[C@@H]3O[C@H](CO)[C@@H](O)[C@H](O)[C@H]3O[C@H]3O[C@H](CO)[C@@H](O)[C@H](O)[C@H]3O)c12 | . | . | -1 | -5 | 1 | .
Cc1ccc2c(c1)N=C(c1ccc(Cl)cc1)CO2 | 29* | 28 | 7 | 2 | -1 | 10
CCOc1ccccc1N1CCN(C(=O)c2c(Cl)cnn2C)CC1 | 4 | 73 | 4 | 7 | -7 | 1
O=C(O)c1cccc(Cn2c(Cl)c(/C=N/Nc3ccccc3)sc2=O)c1 | -51 | 100* | 7 | 32 | -9 | 3
Nc1ccc(-c2nc3ccc([N+](=O)[O-])cc3[nH]2)cc1 | 5 | 97* | 6 | 7 | -9 | 3
O=C1CCCC(=O)C1CS(=O)(=O)c1ccccc1 | 5 | 12 | -26 | -5 | -2 | 0
CCCCOc1ccc(C(=O)NC)cc1 | 3 | 2 | -7 | -12 | -3 | 8
CC(C)=NNc1nc2c(c(=O)[nH]c(=O)n2C)n1CCc1ccccc1 | -1 | 2 | 1 | 3 | 13 | 13
Cc1ccc(C(=O)OCc2nc3ccsc3c(=O)[nH]2)o1 | . | -5 | 5 | -9 | 0 | .
CC(NC(=O)c1cccc(S(=O)(=O)N2CCN(C)CC2)c1)c1ccc(Cl)cc1Cl (stereo not drawn) | . | -4 | -6 | 1 | -1 | .
CCc1cccc2c1NC(=O)[C@]21[C@@H]2C(=O)N(Cc3ccccc3)C(=O)[C@@H]2[C@@H]2CCCN21 | 5 | 0 | -3 | -2 | 55* | -3
O=C(O)c1cc(N/N=C/c2ccncc2)ccc1Cl | 2 | 3 | 1 | -5 | -5 | -2
CCC(=O)c1ccc(OCc2ccc(C(=O)c3ccccc3)cc2)cc1 | 0 | . | 7 | 3 | 3 | 3
O=C(O)c1cccc(N/N=C/c2cccc3ccccc23)c1 | 16 | 99* | 0 | -10 | -12 | 5
COc1ccccc1N1CCN(S(=O)(=O)c2c(C)[nH]c(=O)[nH]c2=O)CC1 | -3 | 97* | 4 | -7 | -1 | 0
